# Test results as given in ChEMBL document CHEMBL2086252, “Syntheses and evaluation of anticonvulsant activity of novel branched alkyl carbamates” (J Med Chem, 2012).
# Active and inactive are the calls of the source. The calls are words filed in the database; no cut-off is given here.
# Experiments:
# Mus musculus [1] = assay: Anticonvulsant activity in albino CF1 mouse assessed as protection against maximal electroshock-induced seizures at 100 mg/kg, ip after 0.5 hrs; type: functional, organism-based; parameters: dose 100 mg/kg
# In short: (§1)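 Mice dosed ip at 30, 100 or 300 mg/kg, then tested 0.5 h and 4 h after administration in the MES or scMet test. Protection was recorded as animals protected over animals tested. Neurotoxicity was recorded as motor impairment or sedation, as animals affected over animals tested.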
# Rattus norvegicus [2] = assay: Anticonvulsant activity in po dosed Sprague-Dawley albino rat assessed as protection against subcutaneous metrazol-induced seizures; type: functional
# In short: (§2)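 Quantitative testing: rats dosed orally or ip in MES and scMet tests, and mice dosed ip, including the 6 Hz (32 mA) psychomotor seizure test. ED50 and TD50 were reported in mg/kg with ranges in parentheses. Protective index was calculated as TD50/ED50.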
# Rattus norvegicus [3] = assay: Neurotoxicity in pilocarpine-induced status epilepticus Sprague-Dawley albino rat model assessed as minimal motor impairment at 30 mg/kg, ip after 0.5 hrs by rotarod test; type: toxicity, organism-based; parameters: dose 30 mg/kg, route intraperitoneal; conditions: in vivo
# In short: (§3)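 Rat pilocarpine status epilepticus model: test carbamate given at 0 or 30 min after the first observed Racine stage 3 motor seizure, which marks SE onset. Neurotoxicity was scored within the same model.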
# Rattus norvegicus [4] = assay: Anticonvulsant activity in Sprague-Dawley albino rat assessed as protection against maximal electroshock-induced seizures at 30 mg/kg, po after 1 hr; type: functional, organism-based; parameters: dose 30 mg/kg
# In short: (§4)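 Rats dosed orally. Anti-MES protection was scored as animals protected over animals tested at each time after dosing. Neurotoxicity was scored as motor impairment or sedation, as animals affected over animals tested.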
# Rattus norvegicus [5] = assay: Neurotoxicity in pilocarpine-induced status epilepticus Sprague-Dawley albino rat model assessed as minimal motor impairment at 100 mg/kg, ip after 0.5 hrs by rotarod test; type: toxicity, organism-based; parameters: dose 100 mg/kg, route intraperitoneal; conditions: in vivo
# Mus musculus [6] = assay: Anticonvulsant activity in albino CF1 mouse assessed as protection against subcutaneous metrazol-induced seizures at 100 mg/kg, ip after 4 hrs; type: functional, organism-based; parameters: dose 100 mg/kg; in short: as §1
# Mus musculus [7] = assay: Anticonvulsant activity in albino CF1 mouse assessed as protection against subcutaneous metrazol-induced seizures at 300 mg/kg, ip after 0.5 hrs; type: functional, organism-based; parameters: dose 300 mg/kg; in short: as §1
# Rattus norvegicus [8] = assay: Anticonvulsant activity in Sprague-Dawley albino rat assessed as protection against maximal electroshock-induced seizures at 30 mg/kg, po after 4 hrs; type: functional, organism-based; parameters: dose 30 mg/kg; in short: as §4
# Rattus norvegicus [9] = assay: Anticonvulsant activity in Sprague-Dawley albino rat assessed as protection against maximal electroshock-induced seizures at 30 mg/kg, po after 2 hrs; type: functional, organism-based; parameters: dose 30 mg/kg; in short: as §4
# Rattus norvegicus [10] = assay: Neurotoxicity in pilocarpine-induced status epilepticus Sprague-Dawley albino rat model assessed as minimal motor impairment at 30 mg/kg, ip after 1 hr by rotarod test; type: toxicity, organism-based; parameters: dose 30 mg/kg, route intraperitoneal; conditions: in vivo; in short: as §3
# Rattus norvegicus [11] = assay: Neurotoxicity in pilocarpine-induced status epilepticus Sprague-Dawley albino rat model assessed as minimal motor impairment at 300 mg/kg, ip after 2 hrs by rotarod test; type: toxicity, organism-based; parameters: dose 300 mg/kg, route intraperitoneal; conditions: in vivo; in short: as §3
# Rattus norvegicus [12] = assay: Neurotoxicity in pilocarpine-induced status epilepticus Sprague-Dawley albino rat model assessed as minimal motor impairment at 300 mg/kg, ip after 4 hrs by rotarod test; type: toxicity, organism-based; parameters: dose 300 mg/kg, route intraperitoneal; conditions: in vivo; in short: as §3
# Mus musculus [13] = assay: Anticonvulsant activity in albino CF1 mouse assessed as protection against maximal electroshock-induced seizures at 30 mg/kg, ip after 4 hrs; type: functional, organism-based; parameters: dose 30 mg/kg; in short: as §1
# Rattus norvegicus [14] = assay: Neurotoxicity in pilocarpine-induced status epilepticus Sprague-Dawley albino rat model assessed as minimal motor impairment at 100 mg/kg, ip after 2 hrs by rotarod test; type: toxicity, organism-based; parameters: dose 100 mg/kg, route intraperitoneal; conditions: in vivo
# Mus musculus [15] = assay: Anticonvulsant activity in albino CF1 mouse assessed as protection against maximal electroshock-induced seizures at 300 mg/kg, ip after 4 hrs; type: functional, organism-based; parameters: dose 300 mg/kg; in short: as §1
# Rattus norvegicus [16] = assay: Neurotoxicity in pilocarpine-induced status epilepticus Sprague-Dawley albino rat model assessed as minimal motor impairment at 30 mg/kg, ip after 2 hrs by rotarod test; type: toxicity, organism-based; parameters: dose 30 mg/kg, route intraperitoneal; conditions: in vivo; in short: as §3
# Rattus norvegicus [17] = assay: Neurotoxicity in pilocarpine-induced status epilepticus Sprague-Dawley albino rat model assessed as minimal motor impairment at 300 mg/kg, ip after 0.5 hrs by rotarod test; type: toxicity, organism-based; parameters: dose 300 mg/kg, route intraperitoneal; conditions: in vivo; in short: as §3
# Rattus norvegicus [18] = assay: Neurotoxicity in pilocarpine-induced status epilepticus Sprague-Dawley albino rat model assessed as minimal motor impairment at 30 mg/kg, ip after 0.25 hr by rotarod test; type: toxicity, organism-based; parameters: dose 30 mg/kg, route intraperitoneal; conditions: in vivo; in short: as §3
# Mus musculus [19] = assay: Anticonvulsant activity in albino CF1 mouse assessed as protection against subcutaneous metrazol-induced seizures at 30 mg/kg, ip after 0.5 hrs; type: functional, organism-based; parameters: dose 30 mg/kg; in short: as §1
# Rattus norvegicus [20] = assay: Neurotoxicity in Sprague-Dawley albino rat assessed as minimal motor impairment at 30 mg/kg, po by rotarod test; type: toxicity, organism-based; parameters: dose 30 mg/kg, route oral; conditions: in vivo; in short: as §4
# Mus musculus [21] = assay: Anticonvulsant activity in albino CF1 mouse assessed as protection against subcutaneous metrazol-induced seizures at 300 mg/kg, ip after 4 hrs; type: functional, organism-based; parameters: dose 300 mg/kg; in short: as §1
# Rattus norvegicus [22] = assay: Neurotoxicity in pilocarpine-induced status epilepticus Sprague-Dawley albino rat model assessed as minimal motor impairment at 300 mg/kg, ip after 1 hr by rotarod test; type: toxicity, organism-based; parameters: dose 300 mg/kg, route intraperitoneal; conditions: in vivo; in short: as §3
# Rattus norvegicus [23] = assay: Anticonvulsant activity in po dosed Sprague-Dawley albino rat assessed as protection against maximal electroshock-induced seizures; type: functional; in short: as §2
# Rattus norvegicus [24] = assay: Anticonvulsant activity in ip dosed Sprague-Dawley albino rat assessed as protection against pilocarpine-induced status epilepticus after 0.5 hrs; type: functional
# In short: (§5)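 Pilocarpine status epilepticus model in rats. Number and severity of convulsive seizures were observed behaviourally.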
# Rattus norvegicus [25] = assay: Protective index, ratio of TD50 for po dosed Sprague-Dawley albino rat by rotarod test to ED50 for po dosed Sprague-Dawley albino rat by subcutaneous metrazol seizures test; type: functional
# In short: (§6)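 Protective index calculated as TD50/ED50, with TD50 and ED50 taken from the same species and dosing route.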
# Mus musculus [26] = assay: Anticonvulsant activity in albino CF1 mouse assessed as protection against subcutaneous metrazol-induced seizures at 100 mg/kg, ip after 0.5 hrs; type: functional, organism-based; parameters: dose 100 mg/kg; in short: as §1
# Rattus norvegicus [27] = assay: Neurotoxicity in pilocarpine-induced status epilepticus Sprague-Dawley albino rat model assessed as minimal motor impairment at 100 mg/kg, ip after 4 hrs by rotarod test; type: toxicity, organism-based; parameters: dose 100 mg/kg, route intraperitoneal; conditions: in vivo
# Rattus norvegicus [28] = assay: Anticonvulsant activity in Sprague-Dawley albino rat assessed as protection against pilocarpine-induced status epilepticus at 65 mg/kg, ip; type: functional, organism-based; parameters: dose 65 mg/kg; in short: as §5
# Rattus norvegicus [29] = assay: Neurotoxicity in pilocarpine-induced status epilepticus Sprague-Dawley albino rat model assessed as minimal motor impairment at 300 mg/kg, ip after 0.25 hr by rotarod test; type: toxicity, organism-based; parameters: dose 300 mg/kg, route intraperitoneal; conditions: in vivo; in short: as §3
# Mus musculus [30] = assay: Neurotoxicity in albino CF1 mouse assessed as minimal motor impairment at 30 mg/kg, ip after 0.5 hrs by rotarod test; type: toxicity, organism-based; parameters: dose 30 mg/kg, route intraperitoneal; conditions: in vivo; in short: as §1
# Mus musculus [31] = assay: Anticonvulsant activity in albino CF1 mouse assessed as protection against subcutaneous metrazol-induced seizures at 30 mg/kg, ip after 4 hrs; type: functional, organism-based; parameters: dose 30 mg/kg; in short: as §1
# Mus musculus [32] = assay: Neurotoxicity in albino CF1 mouse assessed as minimal motor impairment at 100 mg/kg, ip after 4 hrs by rotarod test; type: toxicity, organism-based; parameters: dose 100 mg/kg, route intraperitoneal; conditions: in vivo; in short: as §1
# Rattus norvegicus [33] = assay: Protective index, ratio of TD50 for po dosed Sprague-Dawley albino rat by rotarod test to ED50 for po dosed Sprague-Dawley albino rat by maximal electroshock seizures test; type: functional; in short: as §6
# Rattus norvegicus [34] = assay: Neurotoxicity in pilocarpine-induced status epilepticus Sprague-Dawley albino rat model assessed as minimal motor impairment at 30 mg/kg, ip after 4 hrs by rotarod test; type: toxicity, organism-based; parameters: dose 30 mg/kg, route intraperitoneal; conditions: in vivo; in short: as §3
# Mus musculus [35] = assay: Anticonvulsant activity in albino CF1 mouse assessed as protection against maximal electroshock-induced seizures at 100 mg/kg, ip after 4 hrs; type: functional, organism-based; parameters: dose 100 mg/kg; in short: as §1
# Mus musculus [36] = assay: Neurotoxicity in albino CF1 mouse assessed as minimal motor impairment at 30 mg/kg, ip after 4 hrs by rotarod test; type: toxicity, organism-based; parameters: dose 30 mg/kg, route intraperitoneal; conditions: in vivo; in short: as §1
# Mus musculus [37] = assay: Anticonvulsant activity in albino CF1 mouse assessed as protection against maximal electroshock-induced seizures at 30 mg/kg, ip after 0.5 hrs; type: functional, organism-based; parameters: dose 30 mg/kg; in short: as §1
# Rattus norvegicus [38] = assay: Neurotoxicity in pilocarpine-induced status epilepticus Sprague-Dawley albino rat model assessed as minimal motor impairment at 100 mg/kg, ip after 0.25 hr by rotarod test; type: toxicity, organism-based; parameters: dose 100 mg/kg, route intraperitoneal; conditions: in vivo
# Mus musculus [39] = assay: Neurotoxicity in albino CF1 mouse assessed as minimal motor impairment at 300 mg/kg, ip after 4 hrs by rotarod test; type: toxicity, organism-based; parameters: dose 300 mg/kg, route intraperitoneal; conditions: in vivo; in short: as §1
# [40] = Neurotoxicity in po dosed Sprague-Dawley albino rat assessed as minimal motor impairment by rotarod test; type: toxicity, organism-based; conditions: in vivo
# In short: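 Rats dosed orally; 4 rats per time point after dosing. Neurotoxicity was scored as motor impairment or sedation and reported as number of animals affected over number tested.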
# Mus musculus [41] = assay: Anticonvulsant activity in albino CF1 mouse assessed as protection against maximal electroshock-induced seizures at 300 mg/kg, ip after 0.5 hrs; type: functional, organism-based; parameters: dose 300 mg/kg; in short: as §1
structure (smiles),measurement,setting,value
CCC(C)C(CC)COC(N)=O (racemic),Activity,Mus musculus [1],Active
same,ED50,Rattus norvegicus [2],68 mg/kg
same,Activity,Rattus norvegicus [3],Non-toxic
same,Activity,Rattus norvegicus [4],inactive
same,Activity,Rattus norvegicus [5],Toxic
same,Activity,Mus musculus [6],inactive
same,Activity,Mus musculus [7],Active
same,Activity,Rattus norvegicus [8],inactive
same,Activity,Rattus norvegicus [9],inactive
same,Activity,Rattus norvegicus [10],Non-toxic
same,Activity,Rattus norvegicus [11],Non-toxic
same,Activity,Rattus norvegicus [12],Non-toxic
same,Activity,Mus musculus [13],inactive
same,Activity,Rattus norvegicus [14],Toxic
same,Activity,Mus musculus [15],inactive
same,Activity,Rattus norvegicus [16],Toxic
same,Activity,Rattus norvegicus [17],Toxic
same,Activity,Rattus norvegicus [18],Non-toxic
same,Activity,Mus musculus [19],inactive
same,Activity,Rattus norvegicus [20],Non-toxic
same,Activity,Mus musculus [21],inactive
same,Activity,Rattus norvegicus [22],Toxic
same,ED50,Rattus norvegicus [23],52 mg/kg
same,ED50,Rattus norvegicus [24],96 mg/kg
same,ED97,Rattus norvegicus [24],174 mg/kg
same,Ratio TD50/ED50,Rattus norvegicus [25],4.3
same,Activity,Mus musculus [26],Active
same,Activity,Rattus norvegicus [27],Toxic
same,Activity,Rattus norvegicus [28],Active
same,Activity,Rattus norvegicus [29],Toxic
same,Activity,Mus musculus [30],Non-toxic
same,Activity,Mus musculus [31],inactive
same,Activity,Mus musculus [32],Non-toxic
same,Ratio TD50/ED50,Rattus norvegicus [33],5.5
same,Activity,Rattus norvegicus [34],Toxic
same,Activity,Mus musculus [35],inactive
same,Activity,Mus musculus [36],Non-toxic
same,Activity,Mus musculus [37],inactive
same,Activity,Rattus norvegicus [38],Toxic
same,Activity,Mus musculus [39],Non-toxic
same,TD50,[40],291 mg/kg
same,Activity,Mus musculus [41],Active
